# Assays:
# PC-3 = assay: Cytotoxicity against human PC3 cells assessed as cell growth inhibition after 24 hrs by MTT assay; format: functional, cell-based; conditions: PC-3, 24 h
# In short: (§1)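 Cells seeded 24 h in RPMI 1640 + 10% FBS. RWPE-1 was kept in K-SFM with bovine pituitary extract and EGF. Cells then exposed to compounds for 24 h at 37 °C, 5% CO2, with DMSO vehicle and docetaxel as positive control. MTT added for 4 h, absorbance read at 570 nm. Triplicate runs, IC50 reported as mean of three experiments.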
# K562 = assay: Cytotoxicity against human K562 cells assessed as cell growth inhibition after 24 hrs by MTT assay; format: functional, cell-based; conditions: K562, 24 h; in short: as §1
# RWPE-1 = assay: Cytotoxicity against human RWPE1 cells assessed as cell growth inhibition after 24 hrs by MTT assay; format: cell-based; conditions: RWPE-1, 24 h; in short: as §1
# MDA-MB-231 = assay: Cytotoxicity against human MDA-MB-231 cells assessed as cell growth inhibition after 24 hrs by MTT assay; format: functional, cell-based; conditions: MDA-MB-231, 24 h; in short: as §1
# MCF7 = assay: Cytotoxicity against human MCF7 cells assessed as cell growth inhibition after 24 hrs by MTT assay; format: functional, cell-based; conditions: MCF7, 24 h; in short: as §1
# HeLa = assay: Cytotoxicity against human HeLa cells assessed as cell growth inhibition after 24 hrs by MTT assay; format: functional, cell-based; in short: as §1
# DU-145 = assay: Cytotoxicity against human DU145 cells assessed as cell growth inhibition after 24 hrs by MTT assay; format: functional, cell-based; conditions: DU-145, 24 h; in short: as §1
Structure (SMILES),IC50 (PC-3) [µM],IC50 (K562) [µM],IC50 (RWPE-1) [µM],IC50 (MDA-MB-231) [µM],IC50 (MCF7) [µM],IC50 (HeLa) [µM],IC50 (DU-145) [µM]
CCCCCCOc1cc2c(cc1OCCCCCC)[C@@H]1C[C@@H](O)C[C@@H](C)N1CC2,> 20,> 20,> 20,> 20,> 20,> 20,> 20
C[C@@H]1C[C@@H](O)C[C@H]2c3cc(OCc4cc(F)cc(F)c4)c(OCc4cc(F)cc(F)c4)cc3CCN12,1.35,1.89,4.42,2.11,1.71,1.96,1.88
CCC[C@@H]1C[C@H](O)C[C@H]2c3cc(OCc4ccccc4)c(OCc4ccccc4)cc3CCN12,–,3.88,–,6.72,–,5.49,–
C[C@@H]1CC(=O)C[C@H]2c3cc(OCc4cc(F)cc(F)c4)c(OCc4cc(F)cc(F)c4)cc3CCN12 (relative stereo),> 20,> 20,> 20,> 20,> 20,> 20,> 20
C[C@@H]1C[C@H](O)C[C@H]2c3cc(OCc4cc(F)cc(F)c4)c(OCc4cc(F)cc(F)c4)cc3CCN12,–,2.29,–,3.16,–,3.04,–
O[C@@]1(c2ccccc2)C[C@@H](c2ccccc2)N2CCc3cc(OCc4ccccc4)c(OCc4ccccc4)cc3[C@@H]2C1,> 20,> 20,> 20,> 20,> 20,> 20,> 20
C[C@@]1(O)C[C@@H](c2ccccc2)N2CCc3cc(OCc4ccccc4)c(OCc4ccccc4)cc3[C@@H]2C1,–,1.98,2.02,5.48,9.2,6.57,11.6
CCC[C@@H]1C[C@@H](O)C[C@H]2c3cc(OCc4ccccc4)c(OCc4ccccc4)cc3CCN12,–,2.32,–,2.57,–,2.38,–
C[C@@H]1C[C@H](O)C[C@H]2c3cc(OCc4ccc(C(C)(C)C)cc4)c(OCc4ccc(C(C)(C)C)cc4)cc3CCN12,–,2.88,–,1.46,–,2.56,–
CCC[C@@H]1C[C@@H](O)/C=C\C(CC)[C@H]2c3cc(OCc4ccccc4)c(OCc4ccccc4)cc3CCN12 (some centres not stated),–,5.61,–,2.72,–,3.43,–
C[C@@H]1C[C@H](O)C[C@H]2c3cc(OCc4ccc(Br)cc4)c(OCc4ccc(Br)cc4)cc3CCN12,–,3.15,2.89,2.25,–,2.88,–
CC[C@@H]1C[C@H](O)C[C@H]2c3cc(OCc4ccccc4)c(OCc4ccccc4)cc3CCN12,3.52,3.81,–,10.2,3.02,5.27,3.37
C[C@@H]1CC(=O)C[C@H]2c3cc(OCc4ccccc4)c(OCc4ccccc4)cc3CCN12 (relative stereo),2.27,> 20,–,2.52,2.23,2.99,4.25
C[C@@H]1C[C@@](C)(O)C[C@H]2c3cc(OCc4ccccc4)c(OCc4ccccc4)cc3CCN12,2.6,–,–,6.47,1.39,5.21,2.11
C[C@@H]1C[C@H](O)C[C@H]2c3cc(OCc4ccccc4)c(OCc4ccccc4)cc3CCN12,7.67,3.26,–,7.22,2.5,1.06,1.95
CCC[C@@H]1C[C@@](C)(O)C[C@H]2c3cc(OCc4ccccc4)c(OCc4ccccc4)cc3CCN12,–,6.81,–,2.37,–,6.34,–
CC1(C)C[C@@H](O)C[C@H]2c3cc(OCc4ccccc4)c(OCc4ccccc4)cc3CCN21 (relative stereo),–,5.44,–,5.01,–,7.22,–

# From ChEMBL document CHEMBL4425094, “Novel Benzo[a]quinolizidine Analogs Induce Cancer Cell Death through Paraptosis and Apoptosis” (J Med Chem, 2016)
